ChEMBL document CHEMBL4765271, “Design, synthesis and biological evaluation of 2,3-dihydro-5,6-dimethoxy-1H-inden-1-one and piperazinium salt hybrid derivatives as hAChE and hBuChE enzyme inhibitors” (Eur J Med Chem, 2020)
The source made the active and inactive calls. The calls are words filed in the database; no cut-off is given here.

Legend:
[1] = biological target: T1, Acetylcholinesterase (Homo sapiens, UniProt P22303); test: Inhibition of human erythrocyte AChE using acetylthiocholine as substrate measured after 5 mins by Ellman's method
[2] = biological target: T2, Cholinesterase (Homo sapiens, UniProt P06276); test: Inhibition of human plasma BuChE using butyrylthiocholine as substrate measured after 5 mins by Ellman's method
[3] = organism: Homo sapiens; test: Selectivity ratio of IC50 for human erythrocyte AChE to IC50 for human plasma BuChE
Procedure, shortened: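 Ellman assay used cholinesterases from human blood. Inhibitor at five concentrations was pre-incubated 5 min at 37 °C in phosphate buffer pH 8 with DTNB (3.5 mM stock) and acetylthiocholine iodide substrate (7 mM stock). The reaction was started with enzyme and read as absorbance increase at 412 nm. Each run was done twice. The ratio is derived from the AChE and BuChE IC50 values.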

[4] = tested on: PC-12; test: Antioxidant activity in amyloid beta (1 to 42)-induced oxidative stress in rat PC-12 cells assessed as reduction in ROS formation by measuring DCF fluorescence intensity at 1 uM measured after 24 hrs by DCFH-DA staining based fluorescence spectrophotometric assay (reference value: 51 +/- 11); format: functional
[5] = biological target: T1, Acetylcholinesterase; test: Mixed type inhibition of human erythrocyte AChE using varying levels of acetylthiocholine iodide as substrate by Lineweaver-Burk plot analysis
[6] = tested on: SH-SY5Y; test: Cytotoxicity against human SH-SY5Y cells measured after 48 hrs by MTT assay; format: ADME, cell-based
[7] = tested on: PC-12; test: Antiinflammatory activity in amyloid beta (1 to 42)-induced cytokine production in rat PC-12 cells assessed as decrease in TNFalpha mRNA level by SYBR green dye based RT-PCR analysis; format: functional, cell-based
Procedure, shortened: (§1)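 PC12 cells (7-day cultures, DMEM with 7% FBS, 7% horse serum) exposed to 5 μM Aβ(1-42) in serum-free DMEM for 24 h at 37 °C, 5% CO2, then compound at 1 or 10 μM for 24 h. Total RNA isolated, reverse transcribed, and IL-1β and TNF-α mRNA quantified by SYBR Green real-time PCR; 2^-ΔΔCT method relative to β-actin.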

[8] = tested on: HFF; test: Cytotoxicity against HFF cells assessed as reduction in cell viability incubated for 48 hrs by MTT assay; format: ADME, cell-based; conditions: Homo sapiens
[9] = tested on: PC-12; test: Antioxidant activity in amyloid beta (1 to 42)-induced oxidative stress in rat PC-12 cells assessed as reduction in ROS formation measured after 24 hrs by DAPI staining based TUNEL assay; format: functional, cell-based
Procedure, shortened: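 Aβ(1-42) (5 μM) treated PC12 cells, with compound at 1 or 10 μM, fixed in 4% paraformaldehyde (1 h), blocked with […], then permeabilized with 0.1% Triton X-100/0.1% sodium citrate on ice. TUNEL reaction 60 min at 37 °C, DAPI nuclear counterstain, imaged by fluorescence/confocal microscopy.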

[10] = tested on: PC-12; test: Cytoprotective activity against amyloid beta (1 to 42)-induced toxicity in rat PC-12 cells assessed as decrease in LDH level by spectrophotometric assay; format: functional, cell-based
Procedure, shortened: (§2)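 PC12 cells exposed to 5 μM Aβ(1-42) in serum-free DMEM 24 h at 37 °C, then compound (1 or 10 μM) added for 24 h. LDH in culture medium measured as rate of NADH oxidation (pyruvate→lactate), read as absorbance decrease at 340 nm. Expressed as leakage into medium relative to total LDH.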

[11] = tested on: PC-12; test: Cytoprotective activity against amyloid beta (1 to 42)-induced toxicity in rat PC-12 cells assessed as decrease in MDA level measured after 8 hrs by TBARS assay; format: functional, cell-based
Procedure, shortened: (§3)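 Cells seeded in six-well plates, exposed to 5 μM Aβ(1-42) with or without compound (1 or 10 μM) for 8 h. They were collected and sonicated on ice, then lysed with SDS. TBA reagent added and heated at 95 °C for 45-60 min. MDA read by TBARS absorbance at 535 nm.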

[12] = tested on: PC-12; test: Antioxidant activity in amyloid beta (1 to 42)-induced oxidative stress in rat PC-12 cells assessed as reduction in ROS formation by measuring apoptotic index at 10 uM measured after 24 hrs by DAPI staining based TUNEL assay (reference value: 60 +/- 10); format: functional
[13] = tested on: PC-12; test: Antioxidant activity in amyloid beta (1 to 42)-induced oxidative stress in rat PC-12 cells assessed as reduction in ROS formation by measuring apoptotic index at 1 uM measured after 24 hrs by DAPI staining based TUNEL assay (reference value: 60 +/- 10); format: functional
[14] = tested on: PC-12; test: Cytoprotective activity against amyloid beta (1 to 42)-induced toxicity in rat PC-12 cells assessed as decrease in MDA level at 1 to 10 uM measured after 8 hrs by TBARS assay relative to control; format: functional; design: scale not given: the % may be the effect or the level left; conditions: dose 1-10 µM; procedure, shortened: as §3
[15] = tested on: PC-12; test: Antiinflammatory activity in amyloid beta (1 to 42)-induced cytokine production in rat PC-12 cells assessed as decrease in IL-1beta mRNA level by SYBR green dye based RT-PCR analysis; format: functional, cell-based; procedure, shortened: as §1
[16] = tested on: PC-12; test: Cytoprotective activity against amyloid beta (1 to 42)-induced toxicity in rat PC-12 cells assessed as decrease in LDH level at 10 uM by spectrophotometric assay relative to control; format: functional; design: scale not given: the % may be the effect or the level left; procedure, shortened: as §2
[17] = tested on: PC-12; test: Cytoprotective activity against amyloid beta (1 to 42)-induced toxicity in rat PC-12 cells assessed as decrease in LDH level at 1 uM by spectrophotometric assay relative to control; format: functional; design: scale not given: the % may be the effect or the level left; procedure, shortened: as §2
[18] = biological target: T2, Cholinesterase; test: Non competitive inhibition of human plasma BuChE using varying levels of butyrylthiocholine iodide as substrate by Lineweaver-Burk plot analysis
[19] = tested on: MCF7; test: Cytotoxicity against human MCF7 cells after 48 hrs by MTT assay; format: ADME, cell-based; conditions: MCF7, 48 h
[20] = tested on: PC-12; test: Antioxidant activity in amyloid beta (1 to 42)-induced oxidative stress in rat PC-12 cells assessed as reduction in ROS formation by measuring DCF fluorescence intensity at 10 uM measured after 24 hrs by DCFH-DA staining based fluorescence spectrophotometric assay (reference value: 51 +/- 11); format: functional
[21] = tested on: PC-12; test: Antioxidant activity in amyloid beta (1 to 42)-induced oxidative stress in rat PC-12 cells assessed as reduction in ROS formation measured after 24 hrs by DCFH-DA staining based fluorescence spectrophotometric assay; format: functional, cell-based
Procedure, shortened: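 Intracellular ROS: PC12 cells given 5 μM Aβ(1-42) with or without compound (1 or 10 μM), then loaded with 10 μM DCFH-DA for 5 min at room temperature. DCF fluorescence read at ex 485/em 530 nm, with DAPI counterstain (ex 358/em 461) for microscopy.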

[22] = tested on: PC-12; test: Antioxidant activity in amyloid beta (1 to 42)-induced oxidative stress in rat PC-12 cells assessed as increase in TAC level at 1 to 10 uM in presence of ABTS by spectrophotometric assay; format: functional, cell-based; conditions: dose 1-10 µM
Procedure, shortened: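 Total antioxidant capacity measured with the ABTS/myoglobin method: 10 mM PBS pH 7.2, myoglobin, ABTS (300 μM final) and diluted sample or Trolox held 3 min at 25 °C. The reaction was started and absorbance read at 450 nm for 5 min at 25 °C. Cells were treated with 5 μM Aβ(1-42) with or without compound.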

[23] = tested on: PC-12; test: Protection against amyloid beta (1 to 42)-induced toxicity in rat PC-12 cells assessed as increase in cell viability measured after 24 hrs by transmission electron microscopy; format: functional, cell-based
Procedure, shortened: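 PC12 cells incubated with 5 μM Aβ(1-42), with or without compound at 1 or 10 μM, at 37 °C for 24 h. Cell morphology and viability were compared by transmission electron microscopy.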

[24] = biological target: T2, Cholinesterase; test: Inhibition of human plasma BuChE at 100 uM using butyrylthiocholine as substrate measured after 5 mins by Ellman's method relative to control
Procedure, shortened: (§4)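 Ellman spectrophotometric assay using cholinesterases from human blood. The 1 ml medium held pH 8 phosphate buffer, DTNB (3.5 mM stock), thiocholine substrate (7 mM stock) and inhibitor. It was preincubated 5 min at 37 °C, then started by adding enzyme. Absorbance increase was read at 412 nm over 5 min intervals against control cuvettes. Each experiment was run twice.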

[25] = biological target: T1, Acetylcholinesterase; test: Inhibition of human erythrocyte AChE at 100 uM using acetylthiocholine as substrate measured after 5 mins by Ellman's method relative to control; procedure, shortened: as §4
[26] = biological target: T1, Acetylcholinesterase
[27] = biological target: T1, Acetylcholinesterase; test: Non competitive inhibition of human erythrocyte AChE using varying levels of acetylthiocholine iodide as substrate by Lineweaver-Burk plot analysis

T2 sequence (P06276 whole entry): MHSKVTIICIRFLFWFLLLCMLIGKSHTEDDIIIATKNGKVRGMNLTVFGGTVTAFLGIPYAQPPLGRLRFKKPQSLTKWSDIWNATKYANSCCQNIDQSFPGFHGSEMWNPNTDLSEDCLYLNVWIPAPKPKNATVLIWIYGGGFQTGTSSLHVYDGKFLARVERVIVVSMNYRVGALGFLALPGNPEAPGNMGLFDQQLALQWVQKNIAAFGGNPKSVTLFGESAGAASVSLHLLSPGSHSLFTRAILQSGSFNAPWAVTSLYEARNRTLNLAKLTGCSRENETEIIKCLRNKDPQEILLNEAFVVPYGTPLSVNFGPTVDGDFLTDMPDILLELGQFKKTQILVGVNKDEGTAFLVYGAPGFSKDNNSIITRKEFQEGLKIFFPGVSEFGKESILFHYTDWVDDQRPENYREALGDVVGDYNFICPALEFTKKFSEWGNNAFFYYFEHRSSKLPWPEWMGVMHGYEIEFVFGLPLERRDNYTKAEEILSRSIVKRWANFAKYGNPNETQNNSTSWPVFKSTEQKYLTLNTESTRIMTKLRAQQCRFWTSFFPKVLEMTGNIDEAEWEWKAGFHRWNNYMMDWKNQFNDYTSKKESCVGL
T1 sequence (P22303 whole entry): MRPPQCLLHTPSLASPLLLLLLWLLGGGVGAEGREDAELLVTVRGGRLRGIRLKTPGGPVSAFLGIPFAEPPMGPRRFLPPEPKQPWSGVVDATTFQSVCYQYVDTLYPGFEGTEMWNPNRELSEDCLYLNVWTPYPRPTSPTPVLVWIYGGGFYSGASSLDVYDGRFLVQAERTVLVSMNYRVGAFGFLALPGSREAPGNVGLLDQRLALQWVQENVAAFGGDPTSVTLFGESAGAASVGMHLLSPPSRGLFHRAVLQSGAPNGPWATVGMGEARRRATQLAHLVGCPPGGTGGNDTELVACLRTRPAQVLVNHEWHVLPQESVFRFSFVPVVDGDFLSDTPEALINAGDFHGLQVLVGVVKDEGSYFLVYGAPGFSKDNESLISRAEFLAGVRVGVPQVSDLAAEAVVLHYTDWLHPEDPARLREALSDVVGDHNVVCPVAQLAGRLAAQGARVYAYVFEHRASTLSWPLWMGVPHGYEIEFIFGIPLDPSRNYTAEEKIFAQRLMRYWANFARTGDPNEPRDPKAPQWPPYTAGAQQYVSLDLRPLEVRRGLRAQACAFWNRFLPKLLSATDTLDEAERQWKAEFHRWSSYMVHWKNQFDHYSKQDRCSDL

CCC[N+]1(C)CCN(c2ccc(/C=C3\Cc4cc(OC)c(OC)cc4C3=O)cc2)CC1
IC50 [1]: 2150 nM
IC50 [2]: 20.2 µM
Ratio IC50 [3]: 0.11

CCCC[N+]1(C)CCN(c2ccc(/C=C3\Cc4cc(OC)c(OC)cc4C3=O)cc2)CC1
IC50 [1]: 540 nM
IC50 [2]: 21.6 µM
Ratio IC50 [3]: 0.02

CCCCCC[N+]1(C)CCN(c2ccc(/C=C3\Cc4cc(OC)c(OC)cc4C3=O)cc2)CC1
IC50 [1]: 4250 nM
IC50 [2]: 3.6 µM
Ratio IC50 [3]: 1.18

COc1cc2c(cc1OC)C(=O)/C(=C/c1ccc(N3CC[N+](C)(Cc4ccc(Br)cc4)CC3)cc1)C2
IC50 [1]: 2550 nM
IC50 [2]: 4.6 µM
Ratio IC50 [3]: 0.55

COc1cc2c(cc1OC)C(=O)/C(=C/c1ccc(N3CC[N+](C)(CCO)CC3)cc1)C2
IC50 [1]: 1100 nM
IC50 [2]: 6.48 µM
Ratio IC50 [3]: 0.17

COc1cc2c(cc1OC)C(=O)/C(=C/c1ccc(N3CC[N+](C)(Cc4cccc(Cl)c4)CC3)cc1)C2.[Br-]
Flu intensity [4]: 51
Ki [5]: 1000 nM
Kinact [5]: 0.5 µM
IC50 [6]: 1230 nM
IC50 [1]: 320 nM
Activity [7]: Dose-dependent effect
IC50 [8]: 1980 nM
Activity [9]: Dose-dependent effect
Activity [10]: Dose-dependent effect
Activity [11]: Dose-dependent effect
Activity_index [12]: 35
Activity_index [13]: 50
Activity [14]: 40.4%
Activity [15]: Dose-dependent effect
Activity [16]: 27.5%
IC50 [2]: 0.43 µM
Activity [17]: 16.6%
Ki [18]: 500 nM
IC50 [19]: 1520 nM
Flu intensity [20]: 38
Activity [21]: Dose-dependent effect
Activity [22]: Active
Ratio IC50 [3]: 0.74
Activity [23]: Dose-dependent effect

C=CC[N+]1(C)CCN(c2ccc(/C=C3\Cc4cc(OC)c(OC)cc4C3=O)cc2)CC1
IC50 [1]: 430 nM
IC50 [2]: 25.2 µM
Ratio IC50 [3]: 0.02

COc1cc2c(cc1OC)C(=O)/C(=C/c1ccc(N3CC[N+](C)(Cc4cccc(Br)c4)CC3)cc1)C2
IC50 [1]: 1990 nM
IC50 [2]: 0.65 µM
Ratio IC50 [3]: 3.06

COc1cc2c(cc1OC)C(=O)/C(=C/c1ccc(OCCCCBr)cc1)C2
inhibition [24]: 0%
inhibition [25]: 27.8%

CCCCC[N+]1(C)CCN(c2ccc(/C=C3\Cc4cc(OC)c(OC)cc4C3=O)cc2)CC1
IC50 [1]: 540 nM
IC50 [2]: 3.24 µM
Ratio IC50 [3]: 0.17

COc1cc2c(cc1OC)C(=O)/C(=C/c1ccc(N3CC[N+](C)(Cc4ccccc4Br)CC3)cc1)C2
IC50 [1]: 540 nM
IC50 [2]: 1.4 µM
Ratio IC50 [3]: 0.38

COc1cc2c(cc1OC)C(=O)/C(=C/c1ccc(N3CC[N+](C)(Cc4ccccn4)CC3)cc1)C2
IC50 [1]: 380 nM
IC50 [2]: 3.24 µM
Ratio IC50 [3]: 0.12

COc1cc2c(cc1OC)C(=O)/C(=C/c1ccc(N3CCN(C)CC3)cc1)C2
inhibition [24]: 23.9%
IC50 [1]: 320 nM

COc1cc2c(cc1OC)C(=O)/C(=C/c1ccc(OCCBr)cc1)C2
inhibition [24]: 5.16%
inhibition [25]: 6.16%

COc1cc2c(cc1OC)C(=O)/C(=C/c1ccc(N3CC[N+](C)(Cc4ccccc4Cl)CC3)cc1)C2
IC50 [1]: 480 nM
IC50 [2]: 2.16 µM
Ratio IC50 [3]: 0.22

COc1cc2c(cc1OC)C(=O)/C(=C/c1ccc(N3CC[N+](C)(Cc4ccccc4)CC3)cc1)C2
IC50 [6]: 1280 nM
IC50 [1]: 370 nM
IC50 [8]: 2400 nM
Kinact [26]: 0.5 µM
IC50 [2]: 0.43 µM
Ki [18]: 400 nM
IC50 [19]: 1200 nM
Ki [27]: 500 nM
Ratio IC50 [3]: 0.86
